The results in this text go back to ChEMBL document CHEMBL1137684, “Examination of growth inhibitory properties of synthetic chalcones for which antibacterial activity was predicted” (2009).

In brackets after ≈: the same amount, converted by molar mass. Activity calls are given as the source filed them. No rule for the calls is given here.

The first assay relates to Staphylococcus aureus. Kind of assay: Antibacterial activity against Staphylococcus aureus Rosenbach 209 after 24 hrs by serial dilution method. The format is functional. As to conditions: Rosenbach 209, 24 h. A digest of the protocol:
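Serial dilution of each chalcone in meat-peptone broth in tubes. Each tube was inoculated with bacterial suspension at 10⁵ cells/ml and incubated at 37 °C for 24 h. MIC was the lowest dilution with no visible growth compared with inoculated drug-free broth.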
In general, MIC refers to the lowest concentration that inhibits growth of the organism. Lower therefore signals greater potency. For `O=C(/C=C/c1ccc([N+](=O)[O-])cc1)c1ccccc1`, inhibition of growth (MIC) required 250 mg/L (≈ 987 µM).

`COc1cc(/C=C/C(=O)c2cc(OC)c(OC)c(OC)c2)ccc1O` gave an MIC of 500 mg/L (≈ 1450 µM). Against the preceding molecule, the MIC is about 2-fold higher.

`O=C(/C=C/C=C/c1ccccc1)c1ccccc1` yielded an MIC of 500 mg/L (≈ 2130 µM).

`COc1cc(C(=O)/C=C/c2ccc(Cl)cc2)cc(OC)c1OC` returned an MIC of 62.5 mg/L (≈ 188 µM). Against the preceding molecule, the MIC is about 8-fold lower.

With `Cc1ccc(/C=C/C(=O)c2ccccc2)cc1`, the MIC was 500 mg/L (≈ 2250 µM).

Consider `O=C(/C=C/c1ccc(O)c(O)c1)c1ccccc1`, for which 125 mg/L (≈ 520 µM) was the least that counted as inhibitory (MIC).

In turn, `COc1ccc(/C=C/C(=O)c2ccccc2)cc1` [4-METHOXY CHALCONE] showed an MIC of 500 mg/L (≈ 2100 µM).

The molecule `COc1cc(C(=O)/C=C/c2ccc(C#N)cc2)cc(OC)c1OC` returned an MIC of 62.5 mg/L (≈ 193 µM).

The molecule `O=C(/C=C/c1ccccc1)c1ccccc1` [CHALCONE] displayed an MIC of 125 mg/L (≈ 600 µM). This MIC is about 2-fold higher than that of the molecule before.

On to `COc1cc(C(=O)/C=C/c2ccc(N(C)C)cc2)cc(OC)c1OC`, for which the MIC stood at 500 mg/L (≈ 1460 µM).

As to `CC(=O)Nc1ccc(/C=C/C(=O)c2ccccc2)cc1`, the MIC is 500 mg/L (≈ 1880 µM).

`COc1cccc(/C=C/C(=O)c2ccc(Cl)cc2)c1O` showed an MIC of 250 mg/L (≈ 866 µM).

`O=C(/C=C/C=C/c1ccccc1)/C=C/C=C/c1ccccc1`: it took 500 mg/L (≈ 1750 µM) to inhibit growth (MIC). Against the preceding molecule, the MIC is about 2-fold higher.

`CC(=O)Nc1ccc(/C=C/C(=O)c2ccc(Cl)cc2)cc1`: the minimum inhibitory concentration (MIC) came out at 500 mg/L (≈ 1670 µM).

The molecule `O=C(/C=C/c1ccccc1)c1ccc(Cl)cc1` returned a minimal inhibitory concentration (MIC) of 500 mg/L (≈ 2060 µM).

`O=C(/C=C/c1ccc(O)c(O)c1)c1ccc(Cl)cc1` showed an MIC of 125 mg/L (≈ 455 µM).

Regarding `O=C(/C=C/c1ccc(Cl)cc1)/C=C/c1ccc(Cl)cc1`, 250 mg/L (≈ 825 µM) was the least that counted as inhibitory (MIC). Against the preceding molecule, the MIC is about 2-fold higher.

As to `O=C(/C=C/c1ccccc1O)c1ccc(Cl)cc1`, inhibition of growth (MIC) required 125 mg/L (≈ 483 µM).

`COc1cc(C(=O)/C=C/c2ccc(C)cc2)cc(OC)c1OC` came in with an MIC of 500 mg/L (≈ 1600 µM).

`COc1ccc(/C=C/C(=O)c2cc(OC)c(OC)c(OC)c2)cc1O` returned an MIC of 500 mg/L (≈ 1450 µM).

Consider `CN(C)c1ccc(/C=C/C(=O)c2ccccc2)cc1`, for which 500 mg/L (≈ 1990 µM) was the least that counted as inhibitory (MIC).

In turn, `Cc1ccc(/C=C/C(=O)c2ccc(Cl)cc2)cc1` came in with an MIC of 500 mg/L (≈ 1950 µM).

For `O=C(/C=C/c1ccccc1O)c1ccccc1`, the lowest concentration to inhibit growth (MIC) was 62.5 mg/L (≈ 279 µM).

Molecule `CN(C)c1ccc(/C=C/C(=O)c2ccc(Cl)cc2)cc1` returned a minimum inhibitory concentration (MIC) of 500 mg/L (≈ 1750 µM).

Molecule `COc1cc(C(=O)/C=C/c2cccc(O)c2)cc(OC)c1OC` displayed a minimal inhibitory concentration (MIC) of 500 mg/L (≈ 1590 µM).

A further assay relates to Escherichia coli. Kind of assay: Antibacterial activity against Escherichia coli WF+.
Conditions: not given
The format is functional, organism-based.
In the case of `O=C(/C=C/c1ccc([N+](=O)[O-])cc1)c1ccccc1`, the result was inactive.

As for `COc1cc(/C=C/C(=O)c2cc(OC)c(OC)c(OC)c2)ccc1O`, the outcome was inactive.

`O=C(/C=C/C=C/c1ccccc1)c1ccccc1`: the outcome was inactive.

Regarding `COc1cc(C(=O)/C=C/c2ccc(Cl)cc2)cc(OC)c1OC`, the outcome was inactive.

For the molecule `Cc1ccc(/C=C/C(=O)c2ccccc2)cc1`, the outcome was inactive.

For `O=C(/C=C/c1ccc(O)c(O)c1)c1ccccc1`, the result was inactive.

As to `COc1ccc(/C=C/C(=O)c2ccccc2)cc1` [4-METHOXY CHALCONE], the result was inactive.

As to `COc1cc(C(=O)/C=C/c2ccc(C#N)cc2)cc(OC)c1OC`, the result was inactive.

Consider `O=C(/C=C/c1ccccc1)c1ccccc1` [CHALCONE], for which the result was inactive.

For the molecule `COc1cc(C(=O)/C=C/c2ccc(N(C)C)cc2)cc(OC)c1OC`, the result was inactive.

Consider `CC(=O)Nc1ccc(/C=C/C(=O)c2ccccc2)cc1`, for which the result was inactive.

Take `COc1cccc(/C=C/C(=O)c2ccc(Cl)cc2)c1O`: the outcome was inactive.

As to `O=C(/C=C/C=C/c1ccccc1)/C=C/C=C/c1ccccc1`, the outcome was inactive.

In the case of `CC(=O)Nc1ccc(/C=C/C(=O)c2ccc(Cl)cc2)cc1`, the outcome was inactive.

Regarding `O=C(/C=C/c1ccccc1)c1ccc(Cl)cc1`, the result was inactive.

Consider `O=C(/C=C/c1ccc(O)c(O)c1)c1ccc(Cl)cc1`, for which the result was inactive.

Take `O=C(/C=C/c1ccc(Cl)cc1)/C=C/c1ccc(Cl)cc1`: the outcome was inactive.

As for `O=C(/C=C/c1ccccc1O)c1ccc(Cl)cc1`, the outcome was inactive.

Turning to `COc1cc(C(=O)/C=C/c2ccc(C)cc2)cc(OC)c1OC`, the result was inactive.

Regarding `COc1ccc(/C=C/C(=O)c2cc(OC)c(OC)c(OC)c2)cc1O`, the outcome was inactive.

For `CN(C)c1ccc(/C=C/C(=O)c2ccccc2)cc1`, the outcome was inactive.

Turning to `Cc1ccc(/C=C/C(=O)c2ccc(Cl)cc2)cc1`, the result was inactive.

With `O=C(/C=C/c1ccccc1O)c1ccccc1`, the outcome was inactive.

As for `CN(C)c1ccc(/C=C/C(=O)c2ccc(Cl)cc2)cc1`, the outcome was inactive.

For `COc1cc(C(=O)/C=C/c2cccc(O)c2)cc(OC)c1OC`, the outcome was inactive.

For a further assay, the system named is Staphylococcus aureus. Kind of assay: Antibacterial activity against Staphylococcus aureus Rosenbach 209 after 48 hrs by agar well diffusion method. The format is functional.
Conditions: not given
The method, boiled down: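 Agar-well diffusion on meat-peptone agar. Read-out was the diameter of the inhibition zone, with ≥15 mm taken as active. Pure solvent served as the control.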
For orientation: Agar diffusion results depend on both activity and mobility in agar.
For `O=C(/C=C/c1ccc([N+](=O)[O-])cc1)c1ccccc1`, the “diameter of the inhibition zone (DIZ)” value is listed as 17 mm.

`COc1cc(/C=C/C(=O)c2cc(OC)c(OC)c(OC)c2)ccc1O`: the “diameter of the inhibition zone (DIZ)” value came to 0 mm.

As for `O=C(/C=C/C=C/c1ccccc1)c1ccccc1`, the “diameter of the inhibition zone (DIZ)” value turned out to be 0 mm.

Consider `COc1cc(C(=O)/C=C/c2ccc(Cl)cc2)cc(OC)c1OC`, for which the “diameter of the inhibition zone (DIZ)” value is given as 0 mm.

Turning to `Cc1ccc(/C=C/C(=O)c2ccccc2)cc1`, the “diameter of the inhibition zone (DIZ)” value is recorded as 0 mm.

Turning to `O=C(/C=C/c1ccc(O)c(O)c1)c1ccccc1`, the “diameter of the inhibition zone (DIZ)” value is recorded as 21 mm.

For the molecule `COc1ccc(/C=C/C(=O)c2ccccc2)cc1` [4-METHOXY CHALCONE], the “diameter of the inhibition zone (DIZ)” value turned out to be 0 mm.

For `COc1cc(C(=O)/C=C/c2ccc(C#N)cc2)cc(OC)c1OC`, the “diameter of the inhibition zone (DIZ)” value was 0 mm.

For `O=C(/C=C/c1ccccc1)c1ccccc1` [CHALCONE], the “diameter of the inhibition zone (DIZ)” value is given as 29 mm.

In the case of `COc1cc(C(=O)/C=C/c2ccc(N(C)C)cc2)cc(OC)c1OC`, the “diameter of the inhibition zone (DIZ)” value was 0 mm.

Consider `CC(=O)Nc1ccc(/C=C/C(=O)c2ccccc2)cc1`, for which the “diameter of the inhibition zone (DIZ)” value amounted to 0 mm.

Take `COc1cccc(/C=C/C(=O)c2ccc(Cl)cc2)c1O`: the “diameter of the inhibition zone (DIZ)” value amounted to 0 mm.

As to `O=C(/C=C/C=C/c1ccccc1)/C=C/C=C/c1ccccc1`, the “diameter of the inhibition zone (DIZ)” value turned out to be 0 mm.

For the molecule `CC(=O)Nc1ccc(/C=C/C(=O)c2ccc(Cl)cc2)cc1`, the “diameter of the inhibition zone (DIZ)” value was 0 mm.

Regarding `O=C(/C=C/c1ccccc1)c1ccc(Cl)cc1`, the “diameter of the inhibition zone (DIZ)” value is reported as 0 mm.

Take `O=C(/C=C/c1ccc(O)c(O)c1)c1ccc(Cl)cc1`: the “diameter of the inhibition zone (DIZ)” value came out at 19 mm.

Regarding `O=C(/C=C/c1ccc(Cl)cc1)/C=C/c1ccc(Cl)cc1`, the “diameter of the inhibition zone (DIZ)” value is recorded as 0 mm.

On to `O=C(/C=C/c1ccccc1O)c1ccc(Cl)cc1`, for which the “diameter of the inhibition zone (DIZ)” value is listed as 20 mm.

In the case of `COc1cc(C(=O)/C=C/c2ccc(C)cc2)cc(OC)c1OC`, the “diameter of the inhibition zone (DIZ)” value is 0 mm.

Consider `COc1ccc(/C=C/C(=O)c2cc(OC)c(OC)c(OC)c2)cc1O`, for which the “diameter of the inhibition zone (DIZ)” value turned out to be 0 mm.

Consider `CN(C)c1ccc(/C=C/C(=O)c2ccccc2)cc1`, for which the “diameter of the inhibition zone (DIZ)” value is on record as 0 mm.

As for `Cc1ccc(/C=C/C(=O)c2ccc(Cl)cc2)cc1`, the “diameter of the inhibition zone (DIZ)” value was determined as 0 mm.

In the case of `O=C(/C=C/c1ccccc1O)c1ccccc1`, the “diameter of the inhibition zone (DIZ)” value worked out at 22 mm.

In the case of `CN(C)c1ccc(/C=C/C(=O)c2ccc(Cl)cc2)cc1`, the “diameter of the inhibition zone (DIZ)” value is given as 0 mm.

Take `COc1cc(C(=O)/C=C/c2cccc(O)c2)cc(OC)c1OC`: the “diameter of the inhibition zone (DIZ)” value came to 0 mm.
